Calls of active or inactive are those of the source. The rule behind the calls is not given here.
What was measured:
[1] = Binding affinity to bovine bone matrix at pH 6 at 300 uM after 4 hrs by spectrophotometric analysis; format: ADME, Bos taurus; conditions: cattle, pH 6, 4 h
How it was run: (§1)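 Cortical bovine backbone bone cut into 6×4×1 mm pieces, washed with water and absolute ethanol, dried. About 50 mg bone stirred at 37 °C with 300 μM prodrug in 4 mM Na₂HPO₄, 150 mM NaCl, pH 6.0 or 7.4. Control without bone. Centrifuged, supernatant A495 read. % bound = (conc without bone − conc with bone)/conc without bone × 100.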

Bos taurus = species on record: Bos taurus; test: Binding affinity to bovine bone matrix at pH 7.4 at 300 uM after 4 hrs by spectrophotometric analysis; how it was run: as §1
[2] = Toxicity in iv dosed Balb/c nude mouse administered as doxorubicin equivalents once a week for 3 weeks; format: organism-based; conditions: in vivo
How it was run: (§2)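 Female Balb/C nude mice, five weeks old, about 20 g, three per group. Prodrug dissolved at 3.4 mM in sterile 10 mM sodium phosphate/sodium chloride buffer, pH 7.4. Given i.v. once weekly for three weeks at 8, 16 or 24 mg/kg doxorubicin equivalents. Behaviour and welfare checked daily, body weight every two days, observation over four weeks.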

Mus musculus [3] = test: Toxicity in Balb/c nude mouse assessed as change in body weight at 24 mg/kg, iv of doxorubicin equivalents administered once a week on days 7, 14 and 21; format: organism-based; design: dose 24 mg/kg, route intravenous; conditions: in vivo; how it was run: as §2
Mus musculus [4] = test: Toxicity in Balb/c nude mouse assessed as mortality at 24 mg/kg, iv of doxorubicin equivalents administered once a week on days 7, 14 and 21 measured 13 days post-last dose; format: organism-based; design: dose 24 mg/kg, route intravenous; conditions: in vivo, 312 h; how it was run: as §2
Mus musculus [5] = test: Toxicity in Balb/c nude mouse assessed as anemia at 24 mg/kg, iv of doxorubicin equivalents administered once a week on days 7, 14 and 21 measured 13 days post-last dose; format: organism-based; design: dose 24 mg/kg, route intravenous; conditions: in vivo, 312 h; how it was run: as §2
Mus musculus [6] = test: Toxicity in Balb/c nude mouse assessed as adverse effects at 24 mg/kg, iv of doxorubicin equivalents administered once a week on days 7, 14 and 21; format: organism-based; design: dose 24 mg/kg, route intravenous; conditions: in vivo; how it was run: as §2
Mus musculus [7] = test: Toxicity in Balb/c nude mouse assessed as adverse effects at 16 mg/kg, iv of doxorubicin equivalents administered once a week on days 7, 14 and 21; format: organism-based; design: dose 16 mg/kg, route intravenous; conditions: in vivo; how it was run: as §2
Mus musculus [8] = test: Toxicity in Balb/c nude mouse assessed as adverse effects at 8 mg/kg, iv of doxorubicin equivalents administered once a week on days 0, 7 and 14 measured after 1 week; format: organism-based; design: dose 8 mg/kg, route intravenous; conditions: in vivo, 168 h; how it was run: as §2
Mus musculus [9] = test: Toxicity in Balb/c nude mouse assessed as weight loss at 8 mg/kg, iv of doxorubicin equivalents administered once a week on days 0, 7 and 14 measured after 1 week; format: organism-based; design: dose 8 mg/kg, route intravenous; conditions: in vivo, 168 h; how it was run: as §2
Hydroxyapatite [10] = test: Binding affinity to bone mineral hydroxyapatite at pH 6 at 300 uM after 1 hr by photometric analysis
How it was run: (§3)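 Compound diluted to 300 μM (checked by absorbance at 495 nm, ε 10650 M⁻¹ cm⁻¹) in 4 mM sodium phosphate, 150 mM NaCl at pH 6.0 or 7.4. Hydroxyapatite (30 equiv) added, stirred at 37 °C. Parallel solution without HA as control. Centrifuged at 0–6 h and 20 h; supernatant A495 read. Mean of three measurements. % bound = (conc without HA − conc with HA)/conc without HA × 100.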

Hydroxyapatite [11] = test: Binding affinity to bone mineral hydroxyapatite at pH 7.4 at 300 uM after 5 hrs by photometric analysis; how it was run: as §3
Hydroxyapatite [12] = test: Binding affinity to bone mineral hydroxyapatite at pH 7.4 at 300 uM after 1 hr by photometric analysis; how it was run: as §3
Plasma [13] = test: Stability in human plasma assessed as anthracycline derivative formation over 6 hrs by HPLC analysis; format: ADME, cell-free
How it was run: (§4)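 Prodrug stock (3 mM in 10 mM sodium phosphate, 0.15 M NaCl, pH 7.4) added to EDTA-anticoagulated plasma from healthy volunteers, final 600 μM. Incubated at 37 °C for 0, 0.5, 1, 3 and 6 h. Samples centrifuged; supernatant analysed by C18 RP-HPLC with detection at 495 nm.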

Plasma [14] = test: Stability in human plasma assessed as doxorubicin formation over 6 hrs by HPLC analysis; format: ADME, cell-free; how it was run: as §4
[15] = Prodrug conversion assessed as doxorubicin formation at pH 5.5 at 600 uM by HPLC analysis; format: physicochemical; conditions: pH 5.5, 600 µM; TDE = time-dependent effect
How it was run: (§5)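 Prodrug at a final 2.4 mM in 4 mM sodium phosphate, 150 mM NaCl (pH 7.4), brought to pH 5.5 with 50 mM sodium acetate (pH 4.5). Held at room temperature; samples diluted to 600 μM and analysed by isocratic C18 HPLC (30% CH₃CN/10 mM phosphate pH 7.8) at 5–300 min.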

[16] = Half life of the compound at pH 5.5 at 600 uM by HPLC analysis; format: physicochemical; how it was run: as §5
[17] = Prodrug conversion assessed as doxorubicin formation by HPLC analysis at pH 5 in presence of cathepsin B; format: physicochemical
How it was run: (§6)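 Prodrug stock (1.5 mM) mixed with human liver cathepsin B (0.4 mg/mL, 23.8 U/mg) in 50 mM sodium acetate, 100 mM NaCl, 4 mM EDTA, 8 mM L-cysteine at pH 5.0 or 6.0. Incubated at 37 °C. Aliquots taken at 5–120 min and analysed by gradient C18 RP-HPLC. Control at pH 5.0 omitted the enzyme.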

Mus musculus [18] = test: Toxicity in Balb/c nude mouse assessed as mortality at 24 mg/kg, iv of doxorubicin equivalents measured on day 7; format: organism-based; design: dose 24 mg/kg, route intravenous; conditions: in vivo; how it was run: as §2
Mus musculus [19] = test: Toxicity in Balb/c nude mouse assessed as mortality at 16 mg/kg, iv of doxorubicin equivalents measured on day 7; format: organism-based; design: dose 16 mg/kg, route intravenous; conditions: in vivo; how it was run: as §2
Hydroxyapatite [20] = test: Binding affinity to bone mineral hydroxyapatite at pH 6 at 300 uM up to 24 hrs by photometric analysis; how it was run: as §3
Hydroxyapatite [21] = test: Binding affinity to bone mineral hydroxyapatite at pH 7.4 at 300 uM after 24 hrs by photometric analysis
[22] = Prodrug conversion assessed as doxorubicin formation after 40 mins by HPLC analysis at pH 6 in presence of cathepsin B; format: physicochemical; conditions: pH 6, 40 min; how it was run: as §6
[23] = […] by HPLC analysis at pH 5 in absence of cathepsin B; format: physicochemical; conditions: buffer
[24] = Prodrug conversion assessed as doxorubicin formation after 120 mins by HPLC analysis at pH 5 in presence of cathepsin B; format: physicochemical; conditions: pH 5, 2 h; how it was run: as §6
[25] = Half life of the compound by HPLC analysis at pH 5 in presence of cathepsin B; format: physicochemical; how it was run: as §6
Hydroxyapatite [26] = test: Binding affinity to bone mineral hydroxyapatite at pH 7.4 at 300 uM by photometric analysis
How it was run: (§7)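 Test compound at 300 μM in 4 mM sodium phosphate with 150 mM NaCl, at pH 6.0 or pH 7.4, concentration checked by absorbance at 495 nm. Hydroxyapatite powder (30 equiv) added, stirred, incubated at 37 °C, with a matching sample without hydroxyapatite as control. Centrifuged at 0–6 h and 20 h. Supernatant A495 read (ε 10650 M⁻¹ cm⁻¹). % bound = (no-HA − HA conc)/no-HA conc × 100. Mean of three measurements.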

Hydroxyapatite [27] = test: Binding affinity to bone mineral hydroxyapatite at pH 6 at 300 uM by photometric analysis; how it was run: as §7

Compound | Activity [1] | Activity (Bos taurus) | MTD at 504 h [2] [mg/kg] | Activity (Mus musculus [8]) | Activity (Mus musculus [9]) | Activity (Hydroxyapatite [10]) [%] | Activity (Hydroxyapatite [11]) [%] | Activity (Hydroxyapatite [12]) [%] | Drug metabolism [17] | other results
COc1cccc2c1C(=O)c1c(O)c3c(c(O)c1C2=O)C[C@@](O)(/C(CO)=N/NC(=O)CCCCCN1C(=O)CC(SCCCSCC(P(=O)(O)O)P(=O)(O)O)C1=O)C[C@@H]3O[C@H]1C[C@H](N)[C@H](O)[C@H](C)O1.Cl.N.N.N.N (some centres not stated) | 80% | 50% | 24 | Non-toxic | Non-toxic | 65 | 80 | 50 | – | Activity (Mus musculus [3]): Non-toxic; Activity (Mus musculus [4]): Toxic; Activity (Mus musculus [5]): Toxic; Activity (Mus musculus [6]): Non-toxic; Activity (Mus musculus [7]): Non-toxic; Drug metabolism (Plasma [13]): Active; Drug metabolism (Plasma [14]): Active; Drug metabolism [15]: tde; half-life at 600 µM [16]: 2.5 h
COc1cccc2c1C(=O)c1c(O)c3c(c(O)c1C2=O)C[C@@](O)(C(=O)CO)C[C@@H]3O[C@H]1C[C@H](NC(=O)OCc2ccc(NC(=O)[C@H](CCCCN)NC(=O)[C@H](Cc3ccccc3)NC(=O)CCCCCN3C(=O)CC(SCCCSCC(P(=O)([O-])[O-])P(=O)([O-])[O-])C3=O)cc2)[C@H](O)[C@H](C)O1.O=C(O)C(F)(F)F.[Na+].[Na+].[Na+].[Na+] (some centres not stated) | – | – | – | – | – | – | – | – | Active | –
COc1cccc2c1C(=O)c1c(O)c3c(c(O)c1C2=O)C[C@@](O)(C(=O)CO)C[C@@H]3O[C@H]1C[C@H](NC(=O)OCc2ccc(NC(=O)[C@H](C)NC(=O)[C@@H](NC(=O)CCCCCN3C(=O)CC(SCCCSCC(P(=O)(O)O)P(=O)(O)O)C3=O)C(C)C)cc2)[C@H](O)[C@H](C)O1.N.N.N.N (some centres not stated) | 80% | 50% | 8 | Non-toxic | Non-toxic | 65 | 90 | 50 | Active | Activity (Mus musculus [18]): Toxic; Activity (Mus musculus [19]): Toxic; Activity (Hydroxyapatite [20]): 90%; Activity (Hydroxyapatite [21]): 100%; Stability (Plasma [13]): Stable; Stability (Plasma [14]): Stable; Drug metabolism [22]: Active; Stability [23]: Stable; Drug metabolism [24]: Active; half-life [25]: 0.75 h
COc1cccc2c1C(=O)c1c(O)c3c(c(O)c1C2=O)C[C@@](O)(C(=O)CO)C[C@@H]3O[C@H]1C[C@H](N)[C@H](O)[C@H](C)O1 [DOXORUBICIN] | Not Active | inactive | 8 | – | – | – | – | – | – | Activity (Hydroxyapatite [26]): inactive; Activity (Hydroxyapatite [27]): inactive

Reference: ChEMBL document CHEMBL2169817, “Development of novel bisphosphonate prodrugs of doxorubicin for targeting bone metastases that are cleaved pH dependently or by cathepsin B: synthesis, cleavage properties, and binding properties to hydroxyapatite as well as bone matrix” (J Med Chem, 2012)
